Measurements taken from ChEMBL document CHEMBL4715768, “Conjugation of N-acylhydrazone and 1,2,4-oxadiazole leads to the identification of active antimalarial agents” (Bioorg Med Chem, 2016).
The source made the active and inactive calls. No cut-off for these calls is given here.

Columns and labels:
Plasmodium falciparum [1] = test: (§1) Antimalarial activity against chloroquine-resistant blood stage Plasmodium falciparum W2 infected in human erythrocytes assessed as parasite growth inhibition at 10 ug/ml incubated for 24 hrs followed by [3H]-hypoxanthine addition and further incubated for 24 hrs followed by cooling and measured after 24 hrs by beta radiation counter analysis relative to control; type: functional; details: W2, Erythrocyte, time 72 hrs
Outline: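 P. falciparum W2 grown in human O+ erythrocytes in RPMI 1640 with 10% human plasma, at 1% parasitemia and 2.5% hematocrit. Compounds diluted with 4% DMSO and medium, tested in triplicate. [3H]-hypoxanthine incorporation read; inhibition calculated against untreated parasites.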

Plasmodium berghei [2] = test: Antimalarial activity against Plasmodium berghei NK65 infected in Swiss mouse assessed as decrease in parasitemia at 50 mg/kg, po qd administered via gavage for 4 consecutive days and measured up to 8 days by optical microscopy analysis; type: functional, organism-based; details: time day <=8
Outline: (§2)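 Adult Swiss mice (4-6 weeks, n=5/group) inoculated i.p. with 10⁶ P. berghei NK65-infected red cells. Dosing began 1 h post-infection, once daily for 4 consecutive days by oral gavage or i.p. Vehicle was DMSO 20% in saline. Tail blood smears were taken on days 4–8, methanol-fixed, panoptic-stained and read by light microscopy. Inhibition = [(C−T)/C]×100 versus vehicle controls. Means ± SEM.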

Plasmodium berghei [3] = test: Antimalarial activity against Plasmodium berghei NK65 infected in Swiss mouse assessed as increase in mouse survival at 50 mg/kg, po qd administered via gavage for 4 consecutive days and […] relative to control; type: functional
Outline: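 Swiss mice, 4–6 weeks, n=5 per group, infected i.p. with 10⁶ P. berghei NK65-infected red cells. Treated once daily for 4 consecutive days starting 1 h post-infection, dosed by oral gavage in 20% DMSO. Vehicle controls received DMSO in saline. Survival followed up to 30 days; Mantel-Cox test. One experiment of two replicates.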

[4] = Hemolytic activity in human erythrocytes measured after 1 hr by microtiter plate method; type: ADME, cell-based, Erythrocyte; details: read-out: CC50
Outline: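 Fresh human O⁺ erythrocytes were washed three times in PBS and used at 1% hematocrit. Compounds dissolved in PBS were added in triplicate and incubated 1 h; saponin 1% v/v served as the full-lysis control. After centrifugation, haemoglobin released into the supernatant was read at 540 nm and hemolysis CC50 derived.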

Hemozoin [5] = test: Inhibition of beta-hematin formation measured after 24 hrs by spectrophotometry analysis
Outline: (§3)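 Haemin (0.5 mg/mL in 0.2 M NaOH) was mixed with 3 M sodium acetate, 17.4 M acetic acid and compound, tested at up to 2.5 mM. Incubation was 24 h at 37 °C. Pellets were washed with DMSO twice and water, dissolved in 0.1 M NaOH, and read at 405 nm. Inhibition was taken against a no-compound control, at least twice in triplicate. Chloroquine was the positive control. CQ index = IC50 CQ / IC50 compound.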

Plasmodium falciparum [6] = test: as §1, with “inhibition” for “inhibition at 10 ug/ml”, “analysis” for “analysis relative to control”; type: functional, organism-based; details: W2, Erythrocyte
Outline: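 W2 P. falciparum cultured in O+ human erythrocytes in RPMI 1640 plus 10% human plasma, at 1% parasitemia and 2.5% hematocrit. At least five compound concentrations, each in triplicate. Growth measured as [3H]-hypoxanthine uptake relative to untreated parasites. IC50 derived from two independent experiments.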

[7] = Cytotoxicity against human HepG2 cells assessed as reduction in cell growth measured after 72 hrs by alamar blue assay; type: cell-based
Outline: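 HepG2 cells in phenol red-free RPMI-1640 with 10% FBS were seeded at 10⁴ cells/well. After 24 h they were exposed to five concentrations in triplicate for 72 h at 37 °C, 5% CO₂. AlamarBlue (20%) was added for 24 h, and absorbance was read at 570/600 nm. CC50 came from non-linear regression, two independent experiments. Gentian violet served as the cytotoxic control.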

Hemozoin [8] = test: Potency index, ratio of chloroquine IC50 to test compound IC50 for inhibition of beta-hematin formation measured after 24 hrs by spectrophotometry analysis; outline: as §3
[9] = Selectivity index, ratio of CC50 for human HepG2 cells assessed as cell growth inhibition measured after 72 hrs by alamar blue assay to IC50 for chloroquine-resistant blood stage Plasmodium falciparum W2 infected in human erythrocytes assessed as parasite growth inhibition incubated for 24 hrs followed by [3H]-hypoxanthine addition and further incubated for 24 hrs followed by cooling and measured after 24 hrs by beta radiation counter analysis; type: toxicity, cell-based; details: read-out: Ratio CC50/IC50
Plasmodium berghei [10] = test: Antimalarial activity against Plasmodium berghei NK65 infected in Swiss mouse assessed as decrease in parasitemia at 100 mg/kg, ip qd administered via gavage for 4 consecutive days and measured up to 8 days by optical microscopy analysis; type: functional, organism-based; details: time day <=8; outline: as §2
Plasmodium berghei [11] = test: Antimalarial activity against Plasmodium berghei NK65 infected in Swiss mouse assessed as decrease in parasitemia at 100 mg/kg, po qd administered via gavage for 4 consecutive days and measured up to 8 days by optical microscopy analysis; type: functional, organism-based; details: time day <=8; outline: as §2
Plasmodium berghei [12] = test: Antimalarial activity against Plasmodium berghei NK65 infected in Swiss mouse assessed as increase in mouse survival at 100 mg/kg, po qd administered via gavage for 4 consecutive days and […] relative to control; type: functional, organism-based
Outline: (§4)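 Swiss mice (n=5/group) infected i.p. with 10⁶ P. berghei NK65 red cells, then treated 1 h later, once daily for 4 days, orally by gavage or i.p. Vehicle was DMSO in saline. Survival was followed to 30 days post-infection and compared with vehicle by Mantel-Cox test. One experiment of two replicates.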

Plasmodium berghei [13] = test: Antimalarial activity against Plasmodium berghei NK65 infected in Swiss mouse assessed as effect on mouse survival at 25 to 50 mg/kg, ip qd administered via gavage for 4 consecutive days and […] by optical microscopy analysis; type: functional, organism-based; details: dose 25-50 mg/kg; outline: as §4
Plasmodium berghei [14] = test: Antimalarial activity against Plasmodium berghei NK65 infected in Swiss mouse assessed as decrease in parasitemia at 25 to 50 mg/kg, ip qd administered via gavage for 4 consecutive days and measured up to 8 days by optical microscopy analysis; type: functional, organism-based; details: dose 25-50 mg/kg, time day <=8; outline: as §2

SMILES: COc1cc(/C=N/NC(=O)c2nc(-c3ccc(F)cc3)no2)ccc1O
- inhibition at 10 µg/mL (Plasmodium falciparum [1]): 24.7%

SMILES: CCN(CC)CCCC(C)Nc1ccnc2cc(Cl)ccc12 (stereo unspecified) [CHLOROQUINE]
- Activity (Plasmodium berghei [2]): Active
- Activity (Plasmodium berghei [3]): 100%
- HC50 at 1 h [4]: > 100 µg/mL
- IC50 (Hemozoin [5]): 800 µM

SMILES: O=C(N/N=C/c1ccc2c(c1)OCO2)c1nc(-c2ccc(O)cc2)no1
- inhibition at 10 µg/mL (Plasmodium falciparum [1]): 71.9%
- IC50 (Plasmodium falciparum [6]): 1.5 µM
- CC50 at 72 h [7]: > 200 µM
- HC50 at 1 h [4]: > 100 µg/mL
- Ratio IC50 (Hemozoin [8]): 1
- IC50 (Hemozoin [5]): 800 µM

SMILES: O=C(N/N=C/c1ccc2c(c1)OCO2)c1nc(-c2ccc(F)cc2)no1
- inhibition at 10 µg/mL (Plasmodium falciparum [1]): 31.6%

SMILES: O[C@@H](c1cc(C(F)(F)F)nc2c(C(F)(F)F)cccc12)[C@H]1CCCCN1 [(S,R)-MEFLOQUINE]
- inhibition at 10 µg/mL (Plasmodium falciparum [1]): 100%
- IC50 (Plasmodium falciparum [6]): 0.04 µM
- CC50 at 72 h [7]: 11.8 µM
- selectivity ratio at 72 h [9]: 295

SMILES: O=C(N/N=C/C=C/c1ccccc1)c1nc(-c2ccccc2)no1
- inhibition at 10 µg/mL (Plasmodium falciparum [1]): 51%

SMILES: O=C(N/N=C/c1ccc2c(c1)OCO2)c1nc(-c2ccccc2)no1
- inhibition at 10 µg/mL (Plasmodium falciparum [1]): 27.5%

SMILES: O=C(N/N=C/c1ccc2c(c1)OCO2)c1nc(-c2ccc([N+](=O)[O-])cc2)no1
- inhibition at 10 µg/mL (Plasmodium falciparum [1]): 33.9%

SMILES: Cc1ccc(-c2noc(C(=O)N/N=C/C=C/c3ccccc3)n2)cc1
- inhibition at 10 µg/mL (Plasmodium falciparum [1]): 52.7%

SMILES: O=C(N/N=C/c1ccc2c(c1)OCO2)c1nc(-c2ccc(Br)cc2)no1
- inhibition at 10 µg/mL (Plasmodium falciparum [1]): 45.3%

SMILES: COc1cc(/C=N/NC(=O)c2nc(-c3ccccc3)no2)ccc1O
- inhibition at 10 µg/mL (Plasmodium falciparum [1]): 55.4%

SMILES: O=C(N/N=C/C=C/c1ccccc1)c1nc(-c2ccc([N+](=O)[O-])cc2)no1
- inhibition at 10 µg/mL (Plasmodium falciparum [1]): 25.7%

SMILES: Cc1ccc(-c2noc(C(=O)N/N=C/c3ccc4c(c3)OCO4)n2)cc1
- inhibition at 10 µg/mL (Plasmodium falciparum [1]): 21.9%

SMILES: COc1ccc(-c2noc(C(=O)N/N=C/c3ccc4c(c3)OCO4)n2)cc1
- inhibition at 10 µg/mL (Plasmodium falciparum [1]): 27.5%

SMILES: O=C(N/N=C/C=C/c1ccccc1)c1nc(-c2ccc(O)cc2)no1
- inhibition at 10 µg/mL (Plasmodium falciparum [1]): 39.1%

SMILES: O=C(N/N=C/C=C/c1ccccc1)c1nc(-c2ccc(F)cc2)no1
- inhibition at 10 µg/mL (Plasmodium falciparum [1]): 34.3%

SMILES: COc1cc(/C=N/NC(=O)c2nc(-c3ccc(C)cc3)no2)ccc1O
- inhibition at 10 µg/mL (Plasmodium falciparum [1]): 61.1%
- IC50 (Plasmodium falciparum [6]): 0.12 µM
- CC50 at 72 h [7]: 46.6 µM
- selectivity ratio at 72 h [9]: 388
- HC50 at 1 h [4]: > 100 µg/mL
- Activity (Plasmodium berghei [10]): inactive
- Activity (Plasmodium berghei [11]): inactive
- Ratio IC50 (Hemozoin [8]): 1.3
- Activity (Plasmodium berghei [12]): inactive
- IC50 (Hemozoin [5]): 600 µM

SMILES: COc1ccc(-c2noc(C(=O)N/N=C/C=C/c3ccccc3)n2)cc1
- inhibition at 10 µg/mL (Plasmodium falciparum [1]): 26.1%

SMILES: COc1cc(/C=N/NC(=O)c2nc(-c3ccc([N+](=O)[O-])cc3)no2)ccc1O
- Activity (Plasmodium berghei [13]): inactive
- inhibition at 10 µg/mL (Plasmodium falciparum [1]): 68.7%
- IC50 (Plasmodium falciparum [6]): 0.2 µM
- CC50 at 72 h [7]: 14.8 µM
- Activity (Plasmodium berghei [14]): Active
- selectivity ratio at 72 h [9]: 74
- HC50 at 1 h [4]: > 100 µg/mL
- IC50 (Hemozoin [5]): > 2000 µM

SMILES: O=C(N/N=C/C=C/c1ccccc1)c1nc(-c2ccc(Br)cc2)no1
- inhibition at 10 µg/mL (Plasmodium falciparum [1]): 58.8%

SMILES: O=C(N/N=C/c1ccc2c(c1)OCO2)c1nc(-c2ccc(Cl)cc2)no1
- inhibition at 10 µg/mL (Plasmodium falciparum [1]): 53%

SMILES: COc1ccc(-c2noc(C(=O)N/N=C/c3ccc(O)c(OC)c3)n2)cc1
- inhibition at 10 µg/mL (Plasmodium falciparum [1]): 42.2%

SMILES: COc1cc(/C=N/NC(=O)c2nc(-c3ccc(O)cc3)no2)ccc1O
- inhibition at 10 µg/mL (Plasmodium falciparum [1]): 58.8%
- IC50 (Plasmodium falciparum [6]): 1.9 µM
- CC50 at 72 h [7]: > 200 µM
- HC50 at 1 h [4]: > 100 µg/mL
- IC50 (Hemozoin [5]): > 2000 µM

SMILES: COc1cc(/C=N/NC(=O)c2nc(-c3ccc(Br)cc3)no2)ccc1O
- inhibition at 10 µg/mL (Plasmodium falciparum [1]): 71.1%
- IC50 (Plasmodium falciparum [6]): 0.07 µM
- CC50 at 72 h [7]: 16.9 µM
- selectivity ratio at 72 h [9]: 241
- HC50 at 1 h [4]: 33 µg/mL
- Activity (Plasmodium berghei [10]): inactive
- Activity (Plasmodium berghei [11]): inactive
- Ratio IC50 (Hemozoin [8]): 0.8
- Activity (Plasmodium berghei [12]): inactive
- IC50 (Hemozoin [5]): 900 µM

SMILES: O=C(N/N=C/C=C/c1ccccc1)c1nc(-c2ccc(Cl)cc2)no1
- inhibition at 10 µg/mL (Plasmodium falciparum [1]): 28.8%

SMILES: COc1cc(/C=N/NC(=O)c2nc(-c3ccc(Cl)cc3)no2)ccc1O
- inhibition at 10 µg/mL (Plasmodium falciparum [1]): 37%
